# Measurements taken from ChEMBL document CHEMBL1156629, “Synthesis and discovery of high affinity folate receptor-specific glycinamide ribonucleotide formyltransferase inhibitors with antitumor activity” (J Med Chem, 2008).
# Active and inactive are the calls of the source. No cut-off for these calls is given here.
# Tests used:
# [1] = Antiproliferative activity against human RFC expressing Chinese hamster PC43-10 cells; conditions: Cricetulus griseus
# [2] = system: IGROV-1; assay: Antiproliferative activity against human RFC and FRalpha expressing human IGROV1 cells in presence of folic acid
# [3] = target: T1, Reduced folate transporter (Homo sapiens) (UniProt P41440); assay: Inhibition of human RFC-mediated [3H]MTX transport expressed in Chinese hamster PC43-10 cells; type: cell-based; design: concentration or dose not given beside the values; conditions: concentration not given here
# T1 sequence (whole entry): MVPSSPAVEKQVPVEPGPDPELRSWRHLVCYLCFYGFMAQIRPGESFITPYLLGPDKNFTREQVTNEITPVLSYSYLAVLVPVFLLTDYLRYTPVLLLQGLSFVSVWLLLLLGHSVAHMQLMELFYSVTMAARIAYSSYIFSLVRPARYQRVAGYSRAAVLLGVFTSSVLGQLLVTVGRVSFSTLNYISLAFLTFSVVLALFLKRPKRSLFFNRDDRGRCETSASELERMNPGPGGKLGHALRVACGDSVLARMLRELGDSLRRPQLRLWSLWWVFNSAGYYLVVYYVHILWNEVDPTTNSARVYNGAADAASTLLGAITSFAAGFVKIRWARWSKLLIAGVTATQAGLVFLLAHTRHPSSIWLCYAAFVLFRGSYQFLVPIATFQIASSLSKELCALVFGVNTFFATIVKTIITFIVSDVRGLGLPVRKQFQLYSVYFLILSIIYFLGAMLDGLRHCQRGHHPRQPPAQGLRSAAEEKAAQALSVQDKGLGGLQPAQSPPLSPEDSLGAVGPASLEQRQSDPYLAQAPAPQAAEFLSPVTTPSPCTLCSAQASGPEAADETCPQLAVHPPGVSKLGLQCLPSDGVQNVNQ
# [4] = cells; conditions: Cricetulus griseus, RT16
# [5] = system: KB; assay: Antiproliferative activity against human RFC and FRalpha expressing human KB cells in presence of folic acid
# [6] = target: T2, Trifunctional purine biosynthetic protein adenosine-3 (Homo sapiens, UniProt P22102)
# T2 sequence (P22102 whole entry): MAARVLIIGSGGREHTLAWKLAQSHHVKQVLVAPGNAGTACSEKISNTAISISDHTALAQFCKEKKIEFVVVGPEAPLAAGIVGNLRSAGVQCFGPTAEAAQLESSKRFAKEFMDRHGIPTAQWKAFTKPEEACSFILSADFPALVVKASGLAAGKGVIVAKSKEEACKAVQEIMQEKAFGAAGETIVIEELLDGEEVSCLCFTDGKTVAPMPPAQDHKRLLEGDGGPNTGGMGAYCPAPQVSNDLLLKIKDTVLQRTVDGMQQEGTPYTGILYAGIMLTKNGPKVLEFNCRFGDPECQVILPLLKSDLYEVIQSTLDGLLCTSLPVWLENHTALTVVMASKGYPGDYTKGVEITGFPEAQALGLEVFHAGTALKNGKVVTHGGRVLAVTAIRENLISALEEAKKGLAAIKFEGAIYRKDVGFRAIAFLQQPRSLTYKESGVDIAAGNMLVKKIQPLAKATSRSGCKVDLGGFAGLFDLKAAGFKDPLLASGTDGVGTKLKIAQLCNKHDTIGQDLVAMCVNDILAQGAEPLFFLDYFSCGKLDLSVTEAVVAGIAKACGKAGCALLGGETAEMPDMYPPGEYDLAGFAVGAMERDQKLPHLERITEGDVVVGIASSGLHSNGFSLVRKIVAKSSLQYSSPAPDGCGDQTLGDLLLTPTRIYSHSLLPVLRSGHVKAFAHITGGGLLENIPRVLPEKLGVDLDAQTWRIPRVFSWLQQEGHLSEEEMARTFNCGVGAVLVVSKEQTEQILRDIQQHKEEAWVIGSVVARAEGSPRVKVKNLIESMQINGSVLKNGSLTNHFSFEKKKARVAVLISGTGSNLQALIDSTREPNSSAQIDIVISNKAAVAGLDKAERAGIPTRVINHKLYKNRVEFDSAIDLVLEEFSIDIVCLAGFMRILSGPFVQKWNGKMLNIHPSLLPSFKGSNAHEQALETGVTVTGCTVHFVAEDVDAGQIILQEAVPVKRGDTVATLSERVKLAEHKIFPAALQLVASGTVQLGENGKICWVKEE
# [7] = system: KB; assay: cells; conditions: Homo sapiens
# [8] = target: T3, Trifunctional purine biosynthetic protein adenosine-3 (Mus musculus, UniProt Q64737); assay: Inhibition of mouse recombinant GARFTase
# T3 sequence (Q64737 whole entry): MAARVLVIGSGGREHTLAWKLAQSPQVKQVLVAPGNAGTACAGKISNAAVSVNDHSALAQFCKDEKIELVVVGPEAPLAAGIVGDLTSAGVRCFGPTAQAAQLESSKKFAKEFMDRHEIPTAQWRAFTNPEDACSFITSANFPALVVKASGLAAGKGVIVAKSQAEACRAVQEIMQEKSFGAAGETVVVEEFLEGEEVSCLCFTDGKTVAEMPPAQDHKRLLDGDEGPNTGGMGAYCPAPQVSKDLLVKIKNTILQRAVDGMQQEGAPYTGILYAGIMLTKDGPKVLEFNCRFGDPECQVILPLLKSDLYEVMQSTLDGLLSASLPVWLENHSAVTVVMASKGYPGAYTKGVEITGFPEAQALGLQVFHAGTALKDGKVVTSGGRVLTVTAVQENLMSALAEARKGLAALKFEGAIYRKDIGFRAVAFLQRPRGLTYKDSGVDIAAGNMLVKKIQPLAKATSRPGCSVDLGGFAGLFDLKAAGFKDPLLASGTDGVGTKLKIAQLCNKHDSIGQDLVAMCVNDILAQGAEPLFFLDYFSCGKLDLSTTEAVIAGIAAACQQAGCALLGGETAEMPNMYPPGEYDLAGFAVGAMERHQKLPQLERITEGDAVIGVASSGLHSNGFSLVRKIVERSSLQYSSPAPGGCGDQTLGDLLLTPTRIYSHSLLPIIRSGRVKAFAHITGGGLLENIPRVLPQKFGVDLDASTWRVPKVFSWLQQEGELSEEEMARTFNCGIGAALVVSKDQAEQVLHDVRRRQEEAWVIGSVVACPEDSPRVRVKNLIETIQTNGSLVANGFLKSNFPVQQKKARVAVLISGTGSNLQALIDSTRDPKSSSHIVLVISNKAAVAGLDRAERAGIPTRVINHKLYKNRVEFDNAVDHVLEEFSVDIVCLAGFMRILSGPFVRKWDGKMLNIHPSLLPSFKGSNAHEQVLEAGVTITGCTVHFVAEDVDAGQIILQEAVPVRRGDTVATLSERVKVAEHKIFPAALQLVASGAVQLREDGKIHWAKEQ
# [9] = Antiproliferative activity against human FRalpha expressing Chinese hamster RT16 cells in presence of folic acid; conditions: Cricetulus griseus
# [10] = Antiproliferative activity against human FRbeta expressing Chinese hamster D4 cells in presence of folic acid; conditions: Cricetulus griseus
# [11] = system: R2; assay: Antiproliferative activity against human RFC expressing Chinese hamster R2 cells
# [12] = system: IGROV-1; assay: Antiproliferative activity against human RFC and FRalpha expressing human IGROV1 cells
# [13] = cells; conditions: Cricetulus griseus, D4
# [14] = target: Folate receptor beta (Homo sapiens) (UniProt P14207); assay: Displacement of [3H]folic acid from human FRbeta in Chinese hamster D4 cells; type: cell-based
# Sequence of Folate receptor beta (Homo sapiens) (P14207 17-230 limits assumed): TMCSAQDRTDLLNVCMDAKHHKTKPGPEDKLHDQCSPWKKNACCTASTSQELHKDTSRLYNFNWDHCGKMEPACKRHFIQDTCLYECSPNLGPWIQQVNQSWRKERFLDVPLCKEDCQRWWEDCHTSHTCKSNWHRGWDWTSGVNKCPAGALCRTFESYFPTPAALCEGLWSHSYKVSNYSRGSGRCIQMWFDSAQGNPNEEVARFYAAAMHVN
# Method in brief: (§1)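 Cells were acid-stripped (pH 3.5 acetate buffer) and washed in ice-cold HEPES-buffered saline, pH 7.4. They were then incubated 15 min at 0°C with 50 nM [3H]folic acid (0.5 Ci/mmol) and a range of unlabeled ligand concentrations. Bound label was normalized to Lowry protein. […] Mean of 3 experiments.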
# [15] = target: Folate receptor alpha (Homo sapiens) (UniProt P15328); assay: Displacement of [3H]folic acid from human FRalpha in Chinese hamster RT16 cells; type: cell-based; method in brief: as §1
# Sequence of Folate receptor alpha (Homo sapiens) (P15328 25-234 limits assumed): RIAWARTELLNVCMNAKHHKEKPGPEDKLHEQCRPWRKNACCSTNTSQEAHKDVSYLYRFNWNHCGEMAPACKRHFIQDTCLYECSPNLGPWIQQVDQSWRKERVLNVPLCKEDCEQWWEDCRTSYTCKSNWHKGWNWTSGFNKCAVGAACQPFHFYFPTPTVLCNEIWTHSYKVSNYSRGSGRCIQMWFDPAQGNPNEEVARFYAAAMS
# [16] = system: KB; assay: cells; conditions: Homo sapiens, read-out: INH
# [17] = target: T1, Reduced folate transporter (Homo sapiens); assay: Inhibition of human RFC-mediated [3H]MTX transport in Chinese hamster PC43-10 cells at 10 uM; type: cell-based
SMILES,IC50 [1] [µM],IC50 [2] [µM],inhibition [3] [%],IC50 [5] [µM],IC50 [8] [µM],IC50 [9] [µM],IC50 [10] [µM],IC50 [11] [µM],Activity [14],Activity [15],inhibition [17] [%],also measured
Nc1nc2[nH]c(Cc3ccc(C(=O)N[C@@H](CCC(=O)O)C(=O)O)cc3)cc2c(=O)[nH]1,> 1,> 1,< 20,> 1,> 20,> 1,> 1,> 1,–,–,–,IC50 [4]: > 1 µM; IC50 [6]: > 1 µM; IC50 [7]: > 1 µM; IC50 [12]: > 1 µM; IC50 [13]: > 1 µM
COc1cc(NCc2ccc3nc(N)nc(N)c3c2C)cc(OC)c1OC [TRIMETREXATE],–,0.0086,–,–,–,–,0.0061,–,–,–,–,–
Nc1nc2[nH]c(CCCCc3ccc(C(=O)N[C@@H](CCC(=O)O)C(=O)O)cc3)cc2c(=O)[nH]1,> 1,> 1,< 20,> 1,0.15,> 1,–,> 1,Active,Active,–,inhibition at 1 µM [16]: > 97%
Nc1nc2ccc3ccc(CNc4ccc5c(c4)CN([C@@H](CCC(=O)O)C(=O)O)C5=O)cc3c2c(=O)[nH]1,–,–,–,0.032,–,> 1,–,–,–,–,–,IC50 [7]: 0.0058 µM
Nc1nc2c(c(=O)[nH]1)C[C@@H](CCc1ccc(C(=O)N[C@@H](CCC(=O)O)C(=O)O)cc1)CN2 [LOMETREXOL],–,–,–,–,–,0.188,0.275,–,–,–,60,–
Cc1nc(=O)c2cc(CN(C)c3ccc(C(=O)N[C@@H](CCC(=O)O)C(=O)O)s3)ccc2[nH]1 [RALTITREXED],–,–,–,–,–,–,–,–,–,–,–,inhibition at 1 µM [16]: > 99%
Nc1nc2[nH]c(CCCCCCc3ccc(C(=O)N[C@@H](CCC(=O)O)C(=O)O)cc3)cc2c(=O)[nH]1,> 1,> 1,< 20,> 1,2.51,> 1,> 1,> 1,Active,Active,–,IC50 [4]: 0.162 µM; IC50 [6]: 0.0086 µM; IC50 [12]: 0.309 µM; IC50 [13]: 0.198 µM
Nc1nc2[nH]c(CCCc3ccc(C(=O)N[C@@H](CCC(=O)O)C(=O)O)cc3)cc2c(=O)[nH]1,0.304,> 1,< 20,> 1,2.44,> 1,> 1,0.448,Active,Active,–,–
Nc1nc(=O)c2c([nH]1)NCC(CNc1ccc(C(=O)N[C@@H](CCC(=O)O)C(=O)O)cc1)N2C=O (stereo partly specified),–,–,–,–,–,–,–,–,–,–,60,–
CN(Cc1cnc2nc(N)nc(N)c2n1)c1ccc(C(=O)N[C@@H](CCC(=O)O)C(=O)O)cc1 [METHOTREXATE],–,–,–,–,–,–,–,–,–,–,60,–
Nc1nc2[nH]c(CCCCCc3ccc(C(=O)N[C@@H](CCC(=O)O)C(=O)O)cc3)cc2c(=O)[nH]1,> 1,> 1,< 20,> 1,2.26,> 1,> 1,> 1,Active,Active,–,IC50 [6]: 0.0072 µM
Nc1nc2[nH]cc(CCc3ccc(C(=O)N[C@@H](CCC(=O)O)C(=O)O)cc3)c2c(=O)[nH]1 [PEMETREXED],–,0.2,–,–,–,–,–,–,–,–,60,–
